Measured values as given in ChEMBL document CHEMBL5058577, “EUbOPEN Chemogenomics Library 2 (Multiplex)” (2022).

Test system: HEK-293T
Experiment: Multiplex assay against HEK293T
Format: toxicity, cell-based
Conditions: human
Outline: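 Hoechst33342, BioTracker Green Microtubule Cytoskeleton Dye, MitoTracker Red and Annexin V Alexa Fluor 680 were added to live cells at seeding, and imaging on a CQ1 microscope at 37°C and 5% CO2 followed compound addition. Gating by CellPathfinder machine learning separated cells into Hoechst high-intensity objects or normal cells, then normal cells into healthy, pyknosed or fragmented nuclei, then pyknosed cells into mitotic or apoptotic. Per cents of healthy-nucleus cells are reported for the tubulin, mitochondrial-mass and membrane-permeability phenotypes.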

[1] = 12 h, 1 µM, compound concentration 1 uM, replicate 1
[2] = 12 h, 1 µM, compound concentration 1 uM, replicate 2
[3] = 12 h, 10 µM, compound concentration 10 uM, replicate 1
[4] = 12 h, 10 µM, compound concentration 10 uM, replicate 2
[5] = 24 h, 1 µM, compound concentration 1 uM, replicate 1
[6] = 24 h, 1 µM, compound concentration 1 uM, replicate 2
[7] = 24 h, 10 µM, compound concentration 10 uM, replicate 1
[8] = 24 h, 10 µM, compound concentration 10 uM, replicate 2
[9] = 48 h, 1 µM, compound concentration 1 uM, replicate 1
[10] = 48 h, 1 µM, compound concentration 1 uM, replicate 2
[11] = 48 h, 10 µM, compound concentration 10 uM, replicate 1
[12] = 48 h, 10 µM, compound concentration 10 uM, replicate 2

SMILES: Cc1onc(-c2ccccc2Cl)c1C(=O)N(C)c1ccc(Cl)cc1
- Population Apoptotic (%) [1]: 35%
- Population Fragmented Nuclei (%) [1]: 8%
- Population Healthy Nuclei (%) [1]: 79%
- Population Hoechst High Intensity Objects (%) [1]: 9%
- Population Membrane Permeable-Phenotype (%) [1]: 0%
- Population Mitochondria Different-Phenotype (%) [1]: 41%
- Population Mitotic Cells (%) [1]: 64%
- Population Normal (%) [1]: 90%
- Population Pyknosed Nuclei (%) [1]: 12%
- Population Tubulin-Different-Phenotype (%) [1]: 25%
- Total Cell Count [1]: 375
- Population Apoptotic (%) [2]: 37%
- Population Fragmented Nuclei (%) [2]: 3%
- Population Healthy Nuclei (%) [2]: 84%
- Population Hoechst High Intensity Objects (%) [2]: 6%
- Population Mitochondria Different-Phenotype (%) [2]: 59%
- Population Mitotic Cells (%) [2]: 62%
- Population Normal (%) [2]: 93%
- Total Cell Count [2]: 320
- Population Apoptotic (%) [3]: 38%
- Population Fragmented Nuclei (%) [3]: 7%
- Population Healthy Nuclei (%) [3]: 79%
- Population Hoechst High Intensity Objects (%) [3]: 12%
- Population Membrane Permeable-Phenotype (%) [3]: 0%
- Population Mitochondria Different-Phenotype (%) [3]: 49%
- Population Mitotic Cells (%) [3]: 61%
- Population Normal (%) [3]: 87%
- Population Pyknosed Nuclei (%) [3]: 13%
- Population Tubulin-Different-Phenotype (%) [3]: 43%
- Total Cell Count [3]: 357
- Population Apoptotic (%) [4]: 45%
- Population Fragmented Nuclei (%) [4]: 4%
- Population Healthy Nuclei (%) [4]: 80%
- Population Hoechst High Intensity Objects (%) [4]: 6%
- Population Mitochondria Different-Phenotype (%) [4]: 65%
- Population Mitotic Cells (%) [4]: 54%
- Population Normal (%) [4]: 93%
- Population Pyknosed Nuclei (%) [4]: 14%
- Population Tubulin-Different-Phenotype (%) [4]: 35%
- Total Cell Count [4]: 330
- Population Apoptotic (%) [5]: 23%
- Population Fragmented Nuclei (%) [5]: 9%
- Population Healthy Nuclei (%) [5]: 81%
- Population Hoechst High Intensity Objects (%) [5]: 5%
- Population Membrane Permeable-Phenotype (%) [5]: 1%
- Population Mitochondria Different-Phenotype (%) [5]: 21%
- Population Mitotic Cells (%) [5]: 76%
- Population Normal (%) [5]: 94%
- Population Pyknosed Nuclei (%) [5]: 9%
- Population Tubulin-Different-Phenotype (%) [5]: 14%
- Total Cell Count [5]: 523
- Population Apoptotic (%) [6]: 42%
- Population Fragmented Nuclei (%) [6]: 5%
- Population Hoechst High Intensity Objects (%) [6]: 3%
- Population Mitochondria Different-Phenotype (%) [6]: 44%
- Population Mitotic Cells (%) [6]: 57%
- Population Normal (%) [6]: 96%
- Population Pyknosed Nuclei (%) [6]: 12%
- Population Tubulin-Different-Phenotype (%) [6]: 18%
- Total Cell Count [6]: 383
- Population Apoptotic (%) [7]: 45%
- Population Fragmented Nuclei (%) [7]: 8%
- Population Healthy Nuclei (%) [7]: 79%
- Population Hoechst High Intensity Objects (%) [7]: 5%
- Population Membrane Permeable-Phenotype (%) [7]: 1%
- Population Mitochondria Different-Phenotype (%) [7]: 32%
- Population Mitotic Cells (%) [7]: 54%
- Population Normal (%) [7]: 94%
- Population Pyknosed Nuclei (%) [7]: 12%
- Population Tubulin-Different-Phenotype (%) [7]: 20%
- Total Cell Count [7]: 478
- Population Apoptotic (%) [8]: 29%
- Population Fragmented Nuclei (%) [8]: 7%
- Population Healthy Nuclei (%) [8]: 82%
- Population Hoechst High Intensity Objects (%) [8]: 3%
- Population Membrane Permeable-Phenotype (%) [8]: 0%
- Population Mitochondria Different-Phenotype (%) [8]: 47%
- Population Mitotic Cells (%) [8]: 70%
- Population Normal (%) [8]: 96%
- Population Pyknosed Nuclei (%) [8]: 9%
- Total Cell Count [8]: 413
- Population Apoptotic (%) [9]: 21%
- Population Fragmented Nuclei (%) [9]: 14%
- Population Healthy Nuclei (%) [9]: 79%
- Population Hoechst High Intensity Objects (%) [9]: 2%
- Population Membrane Permeable-Phenotype (%) [9]: 0%
- Population Mitochondria Different-Phenotype (%) [9]: 11%
- Population Mitotic Cells (%) [9]: 78%
- Population Normal (%) [9]: 97%
- Population Pyknosed Nuclei (%) [9]: 6%
- Population Tubulin-Different-Phenotype (%) [9]: 9%
- Total Cell Count [9]: 932
- Population Apoptotic (%) [10]: 31%
- Population Fragmented Nuclei (%) [10]: 11%
- Population Healthy Nuclei (%) [10]: 82%
- Population Membrane Permeable-Phenotype (%) [10]: 1%
- Population Mitochondria Different-Phenotype (%) [10]: 23%
- Population Mitotic Cells (%) [10]: 68%
- Population Pyknosed Nuclei (%) [10]: 5%
- Population Tubulin-Different-Phenotype (%) [10]: 12%
- Total Cell Count [10]: 620
- Population Apoptotic (%) [11]: 33%
- Population Fragmented Nuclei (%) [11]: 14%
- Population Healthy Nuclei (%) [11]: 76%
- Population Hoechst High Intensity Objects (%) [11]: 3%
- Population Membrane Permeable-Phenotype (%) [11]: 1%
- Population Mitochondria Different-Phenotype (%) [11]: 16%
- Population Mitotic Cells (%) [11]: 66%
- Population Normal (%) [11]: 96%
- Population Pyknosed Nuclei (%) [11]: 8%
- Population Tubulin-Different-Phenotype (%) [11]: 15%
- Total Cell Count [11]: 755
- Population Apoptotic (%) [12]: 20%
- Population Fragmented Nuclei (%) [12]: 12%
- Population Healthy Nuclei (%) [12]: 81%
- Population Membrane Permeable-Phenotype (%) [12]: 0%
- Population Mitochondria Different-Phenotype (%) [12]: 25%
- Population Mitotic Cells (%) [12]: 79%
- Population Pyknosed Nuclei (%) [12]: 6%
- Population Tubulin-Different-Phenotype (%) [12]: 16%
- Total Cell Count [12]: 652
